Measured values as given in ChEMBL document CHEMBL4118209, “Development of autotaxin inhibitors: A series of zinc binding triazoles” (Bioorg Med Chem Lett, 2018).
In brackets after ≈: the same amount, converted by molar mass. Values belong to the compound of their own block, whether it stands above or below them.

Columns and labels:
Autotaxin [1] = molecular target: T1, Autotaxin (Homo sapiens, UniProt Q13822); assay: Inhibition of ATX (unknown origin) assessed as decrease in choline release
[2] = Equilibrium solubility of compound at pH 6.8 by high-throughput screening method; conditions: buffer
[3] = Permeability assessed as drug absorption at 50 ug/ml after 5 hrs by PAMPA; conditions: at 50 µg/mL
[4] = Clearance in Sprague-Dawley rat at 1 mg/kg, iv; type: ADME, organism-based; conditions: in vivo
[5] = Fraction unbound in human plasma at 5 uM after 2 to 6 hrs by rapid equilibrium dialysis method; type: ADME, cell-free
[6] = Cmax in Sprague-Dawley rat at 10 mg/kg, po; type: ADME, organism-based; set-up: dose 10 mg/kg, route oral; conditions: in vivo
[7] = Volume of distribution at steady state in Sprague-Dawley rat at 1 mg/kg, iv; type: ADME, organism-based; conditions: in vivo, read-out: Vdss
[8] = Tmax in Sprague-Dawley rat at 10 mg/kg, po; type: ADME, organism-based; conditions: in vivo
[9] = Oral bioavailability in Sprague-Dawley rat at 10 mg/kg; type: ADME, organism-based; conditions: in vivo
[10] = Half life in Sprague-Dawley rat at 1 mg/kg, iv; type: ADME, organism-based; conditions: in vivo
Rattus norvegicus [11] = assay: AUC (0 to infinity) in Sprague-Dawley rat at 10 mg/kg, po; type: ADME, organism-based; set-up: dose 10 mg/kg, time infinity, route oral; conditions: in vivo
[12] = Intrinsic clearance in Sprague-Dawley rat liver microsomes at 1 uM by HPLC analysis; type: ADME, microsome; conditions: read-out: CLH
[13] = Oral bioavailability in Lewis rat at 1 to 100 mg/kg dosed via gavage after 1.25 to 24 hrs; type: ADME, organism-based; conditions: in vivo
[14] = molecular target: T2, Voltage-gated inwardly rectifying potassium channel KCNH2 (Homo sapiens, UniProt Q12809); assay: Displacement of [3H]dofetilide from human ERG expressed in HEK293 cells after 45 mins by scintillation counting method
T2 sequence (Q12809 whole entry): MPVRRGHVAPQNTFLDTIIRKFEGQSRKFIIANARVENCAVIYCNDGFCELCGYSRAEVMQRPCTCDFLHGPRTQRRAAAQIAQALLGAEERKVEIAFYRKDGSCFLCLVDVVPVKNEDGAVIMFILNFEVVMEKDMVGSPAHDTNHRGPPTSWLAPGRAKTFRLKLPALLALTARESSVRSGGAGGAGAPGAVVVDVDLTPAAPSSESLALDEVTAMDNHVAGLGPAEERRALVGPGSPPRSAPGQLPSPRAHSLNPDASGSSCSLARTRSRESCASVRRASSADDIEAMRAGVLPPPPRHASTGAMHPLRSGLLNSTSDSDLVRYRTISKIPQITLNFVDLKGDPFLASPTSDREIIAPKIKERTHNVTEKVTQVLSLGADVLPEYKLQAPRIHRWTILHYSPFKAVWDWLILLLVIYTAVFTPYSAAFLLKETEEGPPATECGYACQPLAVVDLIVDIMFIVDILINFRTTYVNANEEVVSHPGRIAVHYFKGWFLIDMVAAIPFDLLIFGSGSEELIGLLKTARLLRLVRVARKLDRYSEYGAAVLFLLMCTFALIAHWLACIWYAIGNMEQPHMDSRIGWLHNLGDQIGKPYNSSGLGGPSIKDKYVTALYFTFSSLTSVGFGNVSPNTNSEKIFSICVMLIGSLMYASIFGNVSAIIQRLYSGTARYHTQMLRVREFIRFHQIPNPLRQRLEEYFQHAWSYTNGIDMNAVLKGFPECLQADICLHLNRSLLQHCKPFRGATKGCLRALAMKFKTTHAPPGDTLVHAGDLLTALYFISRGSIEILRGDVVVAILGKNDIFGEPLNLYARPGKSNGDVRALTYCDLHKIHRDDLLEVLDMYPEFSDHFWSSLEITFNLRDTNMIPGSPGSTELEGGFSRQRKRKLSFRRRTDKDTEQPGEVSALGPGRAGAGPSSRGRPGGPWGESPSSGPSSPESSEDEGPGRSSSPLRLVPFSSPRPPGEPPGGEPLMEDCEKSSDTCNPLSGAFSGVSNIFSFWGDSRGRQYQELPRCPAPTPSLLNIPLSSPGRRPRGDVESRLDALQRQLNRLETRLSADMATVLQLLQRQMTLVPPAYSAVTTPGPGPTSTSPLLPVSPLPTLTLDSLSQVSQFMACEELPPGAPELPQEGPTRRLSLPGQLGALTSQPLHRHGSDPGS

[15] = molecular target: T2, Voltage-gated inwardly rectifying potassium channel KCNH2; assay: Inhibition of human ERG expressed in CHO-K1 cells at -90 mV holding potential by Qpatch clamp assay
Autotaxin [16] = molecular target: T1, Autotaxin; assay: Inhibition of ATX in human serum assessed as reduction in LPA 18:1 levels after 3 hrs by LC-MS/MS analysis
Method in brief: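 Human serum was cleared of coagulated blood by centrifugation (2100g, 10 min, room temperature) and stored at −80 °C. It was incubated with compound (0.5 nM–10 μM) with shaking at 37 °C for 3 h. LPA was extracted into methanol with 30 mM citric acid and LPA 17:0 internal standard (0.5 µM), then quantified by LC-MS/MS (negative-ion MRM). IC50 was obtained by non-linear regression.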

Rattus norvegicus [17] = assay: In vivo inhibition of ATX in Sprague-Dawley rat assessed as reduction in LPA 16:0 levels in serum at 0.3 mg/kg, po measured over 24 hrs by LCMS analysis relative to control; type: functional
Method in brief: (§1)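 Male Sprague-Dawley rats (n = 6 per group) were given compound or vehicle (0.5% methyl cellulose:0.5% Tween80) orally at 5 ml/kg. Tail-vein blood was taken at various times without anticoagulant, held 30 min at room temperature, and spun at 700g for 10 min. Serum was stored at −80 °C. LPA isoforms were measured by LC-MS/MS, and PK/PD was assessed with a link model.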

Rattus norvegicus [18] = assay: In vivo inhibition of ATX in po dosed Sprague-Dawley rat assessed as reduction in LPA 16:0 levels in serum measured over 24 hrs by LCMS analysis; type: functional, organism-based; method in brief: as §1
Rattus norvegicus [19] = assay: In vivo inhibition of ATX in Sprague-Dawley rat assessed as reduction in LPA 24:4 levels in serum at 0.3 mg/kg, po measured over 24 hrs by LCMS analysis relative to control; type: functional; conditions: in the assay text read “LPA 20:4” for “LPA 24:4”; method in brief: as §1
Rattus norvegicus [20] = assay: In vivo inhibition of ATX in po dosed Sprague-Dawley rat assessed as reduction in LPA 18:0 levels in serum measured over 24 hrs by LCMS analysis; type: functional, organism-based; method in brief: as §1
[21] = Intrinsic clearance in human liver microsomes at 1 uM by HPLC analysis; type: ADME, microsome; conditions: read-out: CLH
Rattus norvegicus [22] = assay: In vivo inhibition of ATX in Sprague-Dawley rat assessed as reduction in LPA 18:1 levels in serum at 0.3 mg/kg, po measured over 24 hrs by LCMS analysis relative to control; type: functional; method in brief: as §1
[23] = Thermodynamic solubility in FeSSIF; type: physicochemical; conditions: read-out: Therm_solubility
Rattus norvegicus [24] = assay: In vivo inhibition of ATX in po dosed Sprague-Dawley rat assessed as reduction in LPA 24:4 levels in serum measured over 24 hrs by LCMS analysis; type: functional, organism-based; conditions: in the assay text read “LPA 20:4” for “LPA 24:4”; method in brief: as §1
Rattus norvegicus [25] = assay: In vivo inhibition of ATX in Sprague-Dawley rat assessed as reduction in LPA 18:0 levels in serum at 0.3 mg/kg, po measured over 24 hrs by LCMS analysis relative to control; type: functional; method in brief: as §1
Rattus norvegicus [26] = assay: In vivo inhibition of ATX in po dosed Sprague-Dawley rat assessed as reduction in LPA 18:1 levels in serum measured over 24 hrs by LCMS analysis; type: functional, organism-based; method in brief: as §1
[27] = Fraction unbound in rat plasma at 5 uM after 2 to 6 hrs by rapid equilibrium dialysis method; type: ADME, cell-free

SMILES: O=C(CCCc1c[nH]nn1)NC1CCN(C(=O)OCc2ccc(Cl)cc2Cl)CC1
Drug absorption [3]: 43%

SMILES: O=C(CCCc1c[nH]nn1)NC1CCN(C(=O)OCc2ccc(C(F)(F)F)cc2)CC1
IC50 (Autotaxin [1]): 39 nM | Drug absorption [3]: 35%

SMILES: CN(CCC1CCN(C(=O)OCc2cc(Cl)cc(Cl)c2)CC1)C(=O)c1c[nH]nn1
IC50 (Autotaxin [1]): 150 nM | Drug absorption [3]: 97% | microsomal CLint at 1 µM [12]: 51 µL/min/mg | IC50 [15]: 8600 nM

SMILES: Cn1cc(CCCC(=O)NC2CCN(C(=O)OCc3cc(Cl)cc(Cl)c3)CC2)nn1
IC50 (Autotaxin [1]): 1370 nM

SMILES: N#Cc1cc(Cl)cc(COC(=O)N2CCC(NC(=O)CCCc3c[nH]nn3)CC2)c1
IC50 (Autotaxin [1]): 7.7 nM | Drug absorption [3]: 21%

SMILES: O=C(CCCc1c[nH]nn1)NC1CCN(C(=O)OCc2cc(Cl)cc(Cl)c2)CC1
clearance [4]: 16 mL/min/kg | IC50 (Autotaxin [16]): 9 nM | fraction unbound at 5 µM [5]: 0.026 | inhibition in vivo at 0.3 mg/kg (Rattus norvegicus [17]): 70 to 80% | IC50 (Rattus norvegicus [18]): 20 nM | inhibition in vivo at 0.3 mg/kg (Rattus norvegicus [19]): 70 to 80% | IC50 (Rattus norvegicus [20]): 20 nM | IC50 (Autotaxin [1]): 3.1 nM | microsomal CLint at 1 µM [21]: 59 µL/min/mg | Cmax [6]: 2.85 µM | Vd [7]: 2.5 L/kg | Tmax [8]: 1.3 h | bioavailability [9]: 68% | half-life [10]: 5.3 h | inhibition in vivo at 0.3 mg/kg (Rattus norvegicus [22]): 70 to 80% | solubility thermodynamic [23]: 126 µg/mL (≈ 286 µM) | IC50 (Rattus norvegicus [24]): 20 nM | inhibition in vivo at 0.3 mg/kg (Rattus norvegicus [25]): 70 to 80% | Drug absorption [3]: 43% | AUC (Rattus norvegicus [11]): 17 µM·h | IC50 (Rattus norvegicus [26]): 20 nM | microsomal CLint at 1 µM [12]: 104 µL/min/mg | fraction unbound at 5 µM [27]: 0.04 | IC50 [15]: 20900 nM

SMILES: O=C(CCCc1c[nH]nn1)NC1CCN(C(=O)OCc2cc(F)cc(Cl)c2)CC1
Drug absorption [3]: 35%

SMILES: O=C(CCc1c[nH]nn1)NC1CCN(C(=O)OCc2cc(Cl)cc(Cl)c2)CC1
microsomal CLint at 1 µM [12]: 75 µL/min/mg

SMILES: CN(C(=O)CCCc1c[nH]nn1)C1CCN(C(=O)OCc2cc(Cl)cc(Cl)c2)CC1
Drug absorption [3]: 89%

Further lines, with some results ahead:

IC50 (Autotaxin [1]): 170 nM
SMILES: O=C(CCN1CCN(C(=O)OCC2CCCC2)CC1)c1ccc2[nH]c(=O)oc2c1

solubility thermodynamic [2]: 60 µg/mL (≈ 135 µM) | IC50 (Autotaxin [1]): 370 nM | Drug absorption [3]: 35%
SMILES: O=C(NCCN1CCN(C(=O)OCc2cc(Cl)cc(Cl)c2)CC1)c1c[nH]c(=O)o1

IC50 (Autotaxin [1]): 240 nM
SMILES: O=C(CCN1CCN(C(=O)OCC2CCCCC2)CC1)c1ccc2[nH]c(=O)oc2c1

IC50 (Autotaxin [1]): 8 nM
SMILES: O=C(NCC1(O)CCN(C(=O)OCc2cc(Cl)cc(Cl)c2)CC1)c1ccc2[nH]c(=O)oc2c1

clearance [4]: 12 mL/min/kg | fraction unbound at 5 µM [5]: 0.005 | Cmax [6]: 3.4 µM | Vd [7]: 2.2 L/kg | Tmax [8]: 2.5 h | bioavailability [9]: 80% | half-life [10]: 4.8 h | AUC (Rattus norvegicus [11]): 25 µM·h | microsomal CLint at 1 µM [12]: 235 µL/min/mg
SMILES: CN(CCC1CCN(C(=O)OCc2cc(Cl)cc(Cl)c2)CC1)C(=O)c1c[nH]c(=O)o1

solubility thermodynamic [2]: 10 to 11 µg/mL (≈ 20.9 to 23 µM) | bioavailability [13]: 43 to 83% | Drug absorption [3]: 81%
SMILES: O=C(CCN1CCN(C(=O)OCc2cc(Cl)cc(Cl)c2)CC1)c1ccc2[nH]c(=O)oc2c1
IC50 [14]: 2700 nM

IC50 (Autotaxin [1]): 3.9 nM
SMILES: O=C(OCc1cc(Cl)cc(Cl)c1)N1CC(N2CCN(C(=O)c3ccc4[nH]c(=O)oc4c3)CC2)C1

IC50 (Autotaxin [1]): 10 nM
SMILES: O=C(NCCC1CN(C(=O)OCc2cc(Cl)cc(Cl)c2)CCO1)c1ccc2[nH]c(=O)oc2c1 (racemic)

IC50 (Autotaxin [1]): 130 nM
SMILES: O=C(CCN1CCN(C(=O)OCc2ccccc2)CC1)c1ccc2[nH]c(=O)oc2c1

solubility thermodynamic [2]: 80 µg/mL (≈ 181 µM) | IC50 (Autotaxin [1]): 86 nM | Drug absorption [3]: 68%
SMILES: O=C(NCCC1CCN(C(=O)OCc2cc(Cl)cc(Cl)c2)CC1)c1c[nH]c(=O)o1

IC50 (Autotaxin [1]): 18 nM
SMILES: O=C(OCc1cc(Cl)cc(Cl)c1)N1CCC(N2CCN(C(=O)c3ccc4[nH]c(=O)oc4c3)CC2)C1 (racemic)
